Assay results of several laboratories.
Protocols differ between the studies behind these lines.
Plasmepsin II: Plasmepsin II (Plasmodium falciparum, UniProt P46925)
SIRT6: NAD-dependent protein deacylase sirtuin-6 (SIRT6, Homo sapiens, UniProt Q8N6T7)
PTAFR: Platelet-activating factor receptor (PTAFR, Homo sapiens, UniProt P25105)
HTR6: 5-hydroxytryptamine receptor 6 (HTR6, Homo sapiens, UniProt P50406)

SMILES | target | test | test system | conditions | inhibition [%]
C=CCC1(/C=C(\C)C=C)SC(=O)C(CC)=C1O (racemic) | Nicotinamide N-methyltransferase (NNMT, Homo sapiens, UniProt P40261) | enzyme activity, inhibitor | – | 10 µM | ~35
OC(CCN1CCN(c2ccc(C(F)(F)F)cc2)CC1)c1csc2ccc(F)cc12 (stereo not shown) | Plasmepsin II | enzyme activity, inhibitor | – | 5 µM | 0
Cc1cccc(CONC(=O)c2ccc(C(N)=O)cc2)c1 | SIRT6 | enzyme activity, inhibitor, fluorescence | – | 100 µM | 84
O=c1c2ccccc2c(Cc2ccc(Cl)cc2)nn1C1CCCNCC1 (stereo not shown) | Sodium channel protein type 5 subunit alpha (SCN5A, Homo sapiens, UniProt Q14524) | ion current, inhibitor, patch clamp | CHO | 10 µM | 62
CN1CC(Oc2cnc(C#N)cc2-c2ccn3nc(NC(=O)C4CC4)cc3c2)C1 | [Pyruvate dehydrogenase (acetyl-transferring)] kinase isozyme 4, mitochondrial (PDK4, Homo sapiens, UniProt Q16654) | enzyme activity, inhibitor | – | 1 µM | 2
Cc1cnc(C(=O)NCCNC(=O)Cn2[nH]c(=O)c3ccccc3c2=O)cn1 | Poly [ADP-ribose] polymerase 2 (PARP2, Homo sapiens, UniProt Q9UGN5) | enzyme activity, inhibitor | – | 0.5 µM | ~50
O=C(Nc1ccc(S(=O)(=O)N2CCC(Cl)CC2)cc1)c1ccc([N+](=O)[O-])o1 | PTAFR | ligand displacement, radioligand | – | 10 µM | 39
C/C(=C\C(=O)OCCCCCCCCC(=O)O)C[C@@H]1OC[C@H](C[C@@H]2O[C@H]2[C@@H](C)[C@H](C)O)[C@@H](O)[C@H]1O | C-C chemokine receptor type 5 (CCR5, Homo sapiens, UniProt P51681) | calcium signal, antagonist | U87/CD4/CCR5 | 100 µM | 96
CCCCCCCCCCCCNC(=S)NCCCC[C@H](NS(C)(=O)=O)C(=O)N[C@@H](C)C(=O)N[C@@H](CCCNC(=N)N)C(N)=O | SIRT6 | enzyme activity, inhibitor | – | 10 µM | 30
CC1=NN(c2ccccc2)CC1 | NADPH oxidase 4 (NOX4, Homo sapiens, UniProt Q9NPH5) | enzyme activity, inhibitor, fluorescence | – | 100 µM, cell membranes | > 40
Nc1ccc(-c2ccncc2)cc1NC(=O)N1CCCC1 | HTR6 | ligand displacement, radioligand | – | 10 µM | 16
O=C(NO)c1ccc(C(=O)NOCc2ccc(C(F)(F)F)cc2)cc1 | SIRT6 | enzyme activity, inhibitor, fluorescence | – | 100 µM | 93.3
O=[N+]([O-])c1ccc(N2CCN(CCC(O)c3csc4ccc(F)cc34)CC2)c(C(F)(F)F)c1 (stereo not shown) | Plasmepsin II | enzyme activity, inhibitor | – | 5 µM | 13
NC(=O)c1ccc(C(=O)NOCc2ccc3sc4ccccc4c3c2)cc1 | SIRT6 | enzyme activity, inhibitor, fluorescence | – | 100 µM | 96.2
Ic1cccc2cnccc12 | Protein mono-ADP-ribosyltransferase PARP14 (PARP14, Homo sapiens, UniProt Q460N5) | enzyme activity, inhibitor | – | 10 µM | 7
CCCNc1nc2ccccc2n1Cc1ccc(Cl)cc1 | HTR6 | ligand displacement | – | 10 µM | 36.6
CC/C(=N\NC(=O)NCc1cccc(O)c1)c1ccc(O)c(C)c1O | ALK tyrosine kinase receptor (ALK, Homo sapiens, UniProt Q9UM73, C1156Y) | enzyme activity, inhibitor | – | 0.1 µM | 2.3
CCCCCCOc1c(OC)cc2c3c1-c1cc4c(cc1CC3N(C)CC2c1ccccc1)OCO4 (stereo not shown) | 5-hydroxytryptamine receptor 7 (HTR7, Homo sapiens, UniProt P34969) | ligand displacement, radioligand | – | 10 µM | -14.6
NC(=O)c1ccc(C(=O)NOCc2ccc(-n3cccn3)cc2)cc1 | SIRT6 | enzyme activity, inhibitor, fluorescence | – | 100 µM | 91.8
CCN(Cc1ccccc1C(F)(F)F)C(=O)C1CCN(S(=O)(=O)c2ccc3[nH]ncc3c2)CC1 | PTAFR | ligand displacement, radioligand | – | 10 µM | 7
COC(=O)c1ccc(C(=O)NOCc2ccccc2)cc1 | SIRT6 | enzyme activity, inhibitor, fluorescence | – | 100 µM | 52.2
Cc1ccc(CNC(=O)[C@H](CCc2ccccc2)NC(=O)[C@H](CCc2ccccc2)NC(=O)[C@H](CCc2ccccc2)NC(=O)c2cnc(C)cn2)cc1 | Cathepsin B (CTSB, Homo sapiens, UniProt P07858) | enzyme activity, inhibitor | – | 100 µM | -15
NC(=O)c1ccc(C(=O)NOCc2cccc3ccccc23)cc1 | SIRT6 | enzyme activity, inhibitor, fluorescence | – | 100 µM | 92.2
CN(Cc1ccc(NC(=O)C2=Cc3cc(-c4ccc(OCCCCCO)cc4)ccc3CCC2)cc1)C1CCOCC1 | C-C chemokine receptor type 2 (CCR2, Homo sapiens, UniProt P41597) | ligand displacement, radioligand | – | 1 µM, cell membranes | 53
Cc1ccc(Sc2ccc(CONC(=O)c3ccc(C(N)=O)cc3)cc2C(F)(F)F)cc1 | SIRT6 | enzyme activity, inhibitor, fluorescence | – | 100 µM | 98.6
O=[N+]([O-])c1ccc(N2CCCN(CCC(O)c3csc4ccc(F)cc34)CC2)c(C(F)(F)F)c1 (stereo not shown) | Plasmepsin II | enzyme activity, inhibitor | – | 5 µM | 8
NCc1cccc(C(=O)NOCc2ccc(C(F)(F)F)cc2)c1 | SIRT6 | enzyme activity, inhibitor, fluorescence | – | 100 µM | 72.2
O=C(c1ccc(F)cc1)N(Cc1ccccc1)C1CCCCC1 | PTAFR | cell-free assay | – | 10 µM | 6
